According to ChEMBL document CHEMBL2151034, “Synthesis, biological evaluation and molecular docking studies of 3-(triazolyl)-coumarin derivatives: effect on inducible nitric oxide synthase” (Eur J Med Chem, 2012):
Active and inactive are the calls of the source. No cut-off for these calls is given here.

How the values were obtained:
Neutrophil [1] = experiment: Antiinflammatory activity in Wistar rat neutrophils assessed as inhibition of LPS-stimulated PGE2 production at 1000 uM after 18 hrs by ELISA; assay type: functional, cell-based
Procedure, shortened: (§1)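 Glycogen-elicited peritoneal neutrophils from male Wistar rats, 1 × 10⁶ cells, 18 h at 37 °C in 5% CO2 with or without E. coli LPS (serotype 026:B6). Compounds given at the same time, dissolved in HBSS; HBSS-treated cells serve as control. Nitrite measured by Griess reaction (absorbance at 550 nm, 10 min). PGE2 measured by ELISA in supernatant stored frozen at −80 °C. Mean ± s.e.m. of 4 independent assays.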

Neutrophil [2] = experiment: Antiinflammatory activity in Wistar rat neutrophils assessed as inhibition of LPS-stimulated TNFalpha production at 1000 uM after 18 hrs by ELISA; assay type: functional, cell-based
Procedure, shortened: (§2)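 Rat peritoneal neutrophils elicited by intraperitoneal oyster glycogen, 1 × 10⁶ cells, incubated 18 h at 37 °C in 5% CO2 in medium alone (basal) or with LPS, with compounds in HBSS added at the same time. Supernatant frozen at −80 °C. TNF-α and PGE2 quantified by ELISA in pg/ml. Compared against HBSS-treated cells. Mean ± s.e.m. of 4 independent assays.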

[3] = target: Nitric oxide synthase, inducible (Rattus norvegicus) (UniProt Q06518); experiment: Inhibition of iNOS in LPS-stimulated Wistar rat neutrophils assessed as decrease in total NOS activity at 100 uM after 18 hrs by enzymatic assay
Nitric oxide synthase, inducible (Rattus norvegicus), sequence (Q06518 whole entry): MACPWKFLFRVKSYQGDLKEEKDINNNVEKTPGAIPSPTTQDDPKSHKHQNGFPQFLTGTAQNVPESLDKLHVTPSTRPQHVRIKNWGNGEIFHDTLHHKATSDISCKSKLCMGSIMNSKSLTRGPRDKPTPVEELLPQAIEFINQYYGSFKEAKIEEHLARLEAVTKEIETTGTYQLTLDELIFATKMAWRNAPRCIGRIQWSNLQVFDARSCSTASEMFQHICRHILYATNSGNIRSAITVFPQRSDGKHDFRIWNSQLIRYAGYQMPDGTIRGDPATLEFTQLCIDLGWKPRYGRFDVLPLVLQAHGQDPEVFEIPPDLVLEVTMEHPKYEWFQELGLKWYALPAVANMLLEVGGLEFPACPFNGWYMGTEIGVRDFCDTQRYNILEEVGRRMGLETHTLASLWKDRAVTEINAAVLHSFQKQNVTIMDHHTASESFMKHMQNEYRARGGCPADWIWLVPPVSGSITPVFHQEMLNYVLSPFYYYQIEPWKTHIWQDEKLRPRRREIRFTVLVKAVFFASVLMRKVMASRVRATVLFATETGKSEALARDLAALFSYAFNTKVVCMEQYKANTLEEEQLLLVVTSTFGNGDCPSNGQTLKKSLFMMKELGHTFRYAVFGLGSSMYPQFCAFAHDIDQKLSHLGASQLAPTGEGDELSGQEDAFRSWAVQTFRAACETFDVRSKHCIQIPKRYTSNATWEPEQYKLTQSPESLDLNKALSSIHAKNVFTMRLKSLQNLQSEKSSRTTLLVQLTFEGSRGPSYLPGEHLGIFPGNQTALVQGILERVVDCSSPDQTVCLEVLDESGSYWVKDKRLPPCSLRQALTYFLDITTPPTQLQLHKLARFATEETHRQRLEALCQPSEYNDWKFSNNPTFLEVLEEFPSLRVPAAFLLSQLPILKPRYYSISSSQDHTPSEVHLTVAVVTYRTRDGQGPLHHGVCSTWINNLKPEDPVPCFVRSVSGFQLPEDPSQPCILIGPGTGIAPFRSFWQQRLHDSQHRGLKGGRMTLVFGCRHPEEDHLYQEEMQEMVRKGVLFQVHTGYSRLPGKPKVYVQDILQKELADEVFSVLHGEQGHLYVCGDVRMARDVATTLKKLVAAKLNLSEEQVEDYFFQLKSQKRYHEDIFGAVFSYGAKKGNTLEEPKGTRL
Procedure, shortened: (§3)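 Neutrophils treated 18 h with LPS and compound, then homogenized in cold 50 mM Tris-HCl pH 7.4 with 1 mM PMSF and 1 mM L-citrulline. Homogenates incubated 30 min at 37 °C with 1 mM NADPH. Activity expressed as pmol L-citrulline/min/mg protein, with protein by Bradford. Calcium-independent (iNOS) activity defined by omitting CaCl2 and adding 1 mM EGTA; 1 mM L-NAME used as control. Mean ± s.e.m., n = 4.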

Neutrophil [4] = experiment: Antiinflammatory activity in Wistar rat neutrophils assessed as inhibition of LPS-stimulated PGE2 production at 100 uM after 18 hrs by ELISA; assay type: functional, cell-based; procedure, shortened: as §1
[5] = Induction of apoptosis in Wistar rat neutrophils; assay type: cell-based; conditions: neutrophil
[6] = target: T1, Nitric oxide synthase 3 (Rattus norvegicus) (UniProt Q62600); experiment: Inhibition of eNOS in rat PMEC assessed as reduction in nitrite level at 100 uM after 48 hrs by Griess method
T1 sequence (whole entry): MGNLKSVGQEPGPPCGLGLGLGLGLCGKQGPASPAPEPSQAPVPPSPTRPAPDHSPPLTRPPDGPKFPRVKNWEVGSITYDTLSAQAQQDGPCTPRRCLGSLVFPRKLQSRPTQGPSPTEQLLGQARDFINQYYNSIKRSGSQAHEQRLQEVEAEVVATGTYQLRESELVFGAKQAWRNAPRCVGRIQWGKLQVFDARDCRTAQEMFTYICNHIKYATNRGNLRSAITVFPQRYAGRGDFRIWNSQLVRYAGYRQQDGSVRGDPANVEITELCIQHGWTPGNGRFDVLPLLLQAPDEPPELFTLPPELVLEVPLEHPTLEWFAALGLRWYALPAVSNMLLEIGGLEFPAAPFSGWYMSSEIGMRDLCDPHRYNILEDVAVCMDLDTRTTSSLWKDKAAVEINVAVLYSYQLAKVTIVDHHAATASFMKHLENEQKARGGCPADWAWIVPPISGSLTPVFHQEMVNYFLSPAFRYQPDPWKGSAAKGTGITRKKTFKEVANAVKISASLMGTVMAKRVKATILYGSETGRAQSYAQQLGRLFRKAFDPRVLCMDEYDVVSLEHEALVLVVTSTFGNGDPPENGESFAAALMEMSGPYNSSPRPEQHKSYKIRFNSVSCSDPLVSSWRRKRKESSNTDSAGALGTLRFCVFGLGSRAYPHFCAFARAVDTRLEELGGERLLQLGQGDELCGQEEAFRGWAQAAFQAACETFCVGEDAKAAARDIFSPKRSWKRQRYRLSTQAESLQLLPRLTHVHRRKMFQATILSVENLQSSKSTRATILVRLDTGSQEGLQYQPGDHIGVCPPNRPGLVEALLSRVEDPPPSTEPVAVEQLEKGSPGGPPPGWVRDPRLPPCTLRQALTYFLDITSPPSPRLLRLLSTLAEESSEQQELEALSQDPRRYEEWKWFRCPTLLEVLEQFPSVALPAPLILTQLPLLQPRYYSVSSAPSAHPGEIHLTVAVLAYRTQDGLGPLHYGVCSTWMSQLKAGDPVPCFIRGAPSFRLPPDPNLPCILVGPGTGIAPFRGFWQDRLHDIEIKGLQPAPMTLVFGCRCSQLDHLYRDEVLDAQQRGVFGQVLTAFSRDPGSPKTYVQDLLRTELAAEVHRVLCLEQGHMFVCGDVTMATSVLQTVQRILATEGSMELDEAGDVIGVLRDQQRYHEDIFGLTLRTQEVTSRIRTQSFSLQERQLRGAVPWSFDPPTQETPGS
Procedure, shortened: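 Primary microvascular endothelial cells from rat cremaster muscle explants, grown in DMEM with 20% fetal calf serum and used at confluence after subculture. Incubated 48 h at 37 °C in 5% CO2 without LPS, with coumarin compounds or L-NAME at 100 µM. Nitrite in supernatant measured by Griess reaction at 550 nm. Mean ± s.e.m. of 4 independent assays.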

Neutrophil [7] = experiment: Antiinflammatory activity in Wistar rat neutrophils assessed as reduction of LPS-stimulated TNFalpha production at 100 uM after 18 hrs by ELISA; assay type: functional, cell-based; procedure, shortened: as §2
[8] = Cytotoxicity against Wistar rat neutrophils assessed as cell viability; assay type: cell-based, Neutrophil; conditions: read-out: Activity
[9] = Induction of necrosis in Wistar rat neutrophils; assay type: cell-based; conditions: neutrophil
Neutrophil [10] = experiment: Inhibition of LPS-induced iNOS expression in Wistar rat neutrophils assessed as reduction of NO production after 18 hrs by Western blot analysis; assay type: functional, cell-based
Procedure, shortened: (§4)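 Glycogen-elicited Wistar rat neutrophils, 1 × 10⁶ cells, incubated 18 h with LPS plus compound or control. Protein: homogenate in 50 mM Tris pH 7.4 with PMSF, 50 µg run on 7% SDS-PAGE, blocked with casein, mouse monoclonal anti-iNOS at 500 ng/mL, HRP chemiluminescence, densitometry normalized to β-actin. mRNA: real-time PCR against GAPDH, quantified by the Liu and Saint method. Mean ± s.e.m. of 4 independent assays.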

[11] = Induction of TNFalpha production in Wistar rat neutrophils at 100 uM after 18 hrs by ELISA relative to vehicle-treated control; assay type: cell-based; conditions: neutrophil; procedure, shortened: as §2
[12] = Inhibition of LPS-stimulated NO production in Wistar rat neutrophils at 10 uM after 18 hrs by Griess method; conditions: neutrophil
[13] = target: Nitric oxide synthase, inducible (Rattus norvegicus) (UniProt Q06518); experiment: Inhibition of iNOS activity in LPS-stimulated Wistar rat neutrophils at 100 uM after 18 hrs by enzymatic assay; procedure, shortened: as §3
Neutrophil [14] = experiment: Antiinflammatory activity in Wistar rat neutrophils assessed as reduction of TNFalpha production at 100 uM after 18 hrs by ELISA; assay type: functional, cell-based; procedure, shortened: as §2
Neutrophil [15] = experiment: Inhibition of iNOS expression in Wistar rat neutrophils assessed as reduction of NO production after 18 hrs by Western blot analysis; assay type: functional, cell-based; procedure, shortened: as §4
[16] = Induction of PGE2 production in Wistar rat neutrophils at 100 uM after 18 hrs by ELISA; assay type: cell-based; conditions: neutrophil; procedure, shortened: as §2
Neutrophil [17] = experiment: Antiinflammatory activity in Wistar rat neutrophils assessed as inhibition of LPS-stimulated NO production at 10 to 100 uM after 18 hrs by Griess method; assay type: functional, cell-based; procedure, shortened: as §1
Neutrophil [18] = experiment: Inhibition of LPS-induced cytoplasmic iNOS expression in Wistar rat neutrophils assessed as decrease in protein level after 18 hrs by Western blot analysis; assay type: functional, cell-based; procedure, shortened: as §4
Rattus norvegicus = experiment: Antiinflammatory activity in LPS-induced rat subcutaneous dorsal inflamed tissue assessed as reduction of neutrophil recruitment at 50 mg/kg, ip after 4 hrs post LPS challenge by Giemsa staining; assay type: functional, organism-based; parameters: dose 50 mg/kg
Procedure, shortened: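 Rat dorsal air pouch: 10 mL sterile air injected subcutaneously, refilled with 10 mL on day 7. On day 10, 50 mg/kg in 1 mL sterile PBS was given intraperitoneally (per methods) at the same time as LPS (1.5 mg/mL) was injected into the pouch; controls got PBS. Exudate leukocytes were counted 4 h later by Neubauer chamber and dyed smears. Mean ± s.e.m., 3 animals/group.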

Neutrophil [19] = experiment: Inhibition of LPS-induced iNOS gene expression in Wistar rat neutrophils assessed as decrease in mRNA level after 18 hrs by real-time PCR analysis; assay type: functional, cell-based; procedure, shortened: as §4

SMILES	inhibition (Neutrophil [1])	inhibition (Neutrophil [2])	inhibition [3]	inhibition (Neutrophil [4])	Activity [5]	inhibition [6]	Activity (Neutrophil [7])	viability [8]	Activity [9]	inhibition (Neutrophil [10])	Activity [11]	Activity [12]	inhibition [13]	Activity (Neutrophil [14])	inhibition (Neutrophil [15])	Activity [16]	inhibition (Neutrophil [17])	inhibition (Neutrophil [18])	Activity (Rattus norvegicus)	inhibition (Neutrophil [19])
CCCCCCn1cc(-c2cc3ccccc3oc2=O)nn1	inactive	inactive	Active	inactive	Non-toxic	Active	inactive	> 90%	Non-toxic	Active	Toxic	Toxic	Active	inactive	Active	–	–	–	–	–
CCCCCCCCCCn1cc(-c2cc3ccccc3oc2=O)nn1	inactive	inactive	Active	inactive	Non-toxic	inactive	inactive	> 90%	Non-toxic	Active	–	–	Active	inactive	Active	Toxic	Active	–	–	–
CCCCCCCCn1cc(-c2cc3ccccc3oc2=O)nn1	inactive	inactive	Active	inactive	Non-toxic	inactive	inactive	> 90%	Non-toxic	Active	–	–	Active	inactive	Active	Toxic	Active	–	–	–
O=c1oc2ccccc2cc1-c1cn(-c2ccccc2)nn1	inactive	inactive	Active	inactive	Non-toxic	inactive	inactive	> 90%	Non-toxic	Active	–	–	Active	inactive	Active	–	Active	Active	Active	Active
N=C(N)NN	–	–	–	–	–	–	–	–	–	–	–	–	–	–	–	–	–	–	Active	–
COC(=O)[C@@H](N)CCCNC(=N)N[N+](=O)[O-]	–	–	–	–	–	Active	–	–	–	–	–	–	–	–	–	–	–	–	–	–
